Measured values reported in ChEMBL document CHEMBL4699504, “7-Hydroxycoumarins Are Affinity-Based Fluorescent Probes for Competitive Binding Studies of Macrophage Migration Inhibitory Factor” (J Med Chem, 2020).
Converted amounts (≈) assume the structure as drawn. Blank lines part the entries; values can stand above or below the compound they belong to. The source made the active and inactive calls. The calls are words filed in the database; no cut-off is given here.

Legend:
[1] = target: T1, Macrophage migration inhibitory factor (Homo sapiens, UniProt P14174); test: Inhibition of C-terminal His-tagged recombinant human MIF expressed in Escherichia coli BL21 (DE3) using 4-HPP as substrate preincubated for 10 mins followed by substrate addition by UV absorption spectrum analysis
T1 sequence (P14174 whole entry): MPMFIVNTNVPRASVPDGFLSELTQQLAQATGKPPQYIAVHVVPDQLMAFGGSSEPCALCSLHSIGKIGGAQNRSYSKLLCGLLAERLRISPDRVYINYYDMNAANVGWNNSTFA

[2] = target: T2, Macrophage migration inhibitory factor (Homo sapiens) (UniProt P14174); test: Inhibition of C-terminal His-tagged recombinant human MIF expressed in Escherichia coli BL21 (DE3) at 25 uM using 4-HPP as substrate preincubated for 10 mins followed by substrate addition by UV absorption spectrum analysis relative to control
T2 sequence (whole entry): T1 sequence (P14174 whole entry)

[3] = target: T1, Macrophage migration inhibitory factor; test: Displacement of 4'-(7-Hydroxy-2-oxo-2H-chromen-3-yl)-[1,1'-biphenyl]-4-carboxylic acid from C-terminal His-tagged recombinant human MIF expressed in Escherichia coli BL21 (DE3) preincubated for 10 mins followed by probe addition and measured after 10 mins by fluorescence assay
[4] = target: T2, Macrophage migration inhibitory factor (Homo sapiens); test: Binding affinity to C-terminal His-tagged recombinant human MIF expressed in Escherichia coli BL21 (DE3) assessed as inhibition of MIF interaction with MBP-fused human CD74 up to 50 uM preincubated for 10 mins with CD74 followed by MIF addition and measured after 30 mins by ELISA; conditions: dose microM <=50, time 40.0 min
Procedure, shortened: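 MIF (250 nM) coated on plates overnight at 4 °C, then blocked with 2% BSA for 1 h at RT. Inhibitor in DMSO premixed 10 min at RT with MBP–sCD74 (final 500 nM sCD74; inhibitor 1–100 μM), then added to wells for 30 min at RT. Bound sCD74 detected with rabbit anti-CD74 pAb and goat anti-rabbit HRP. No-inhibitor signal set to 100%, no-sCD74 signal to 0%. n = 3.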

A549 [5] = test: Inhibition of colony formation in human A549 cells at 100 uM incubated for 10 days by crystal violet staining based assay; format: functional, cell-based; conditions: time 10.0 day
Procedure, shortened: (§1)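 A549 seeded at 100 cells/well in RPMI with 10% FBS, overnight, then treated 10 days (0.2% DMSO final); fixed 4% paraformaldehyde, stained 0.5% crystal violet; colonies (>50 cells) counted vs 0.2% DMSO control; three independent experiments.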

[6] = target: T1, Macrophage migration inhibitory factor; test: Binding affinity to C-terminal His-tagged recombinant human MIF expressed in Escherichia coli BL21 (DE3) at 100 nM by fluorescence assay
Procedure, shortened: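 Fluorescent indicator displacement in PBS pH 7.4. Compound preincubated with MIF 10 min at RT, then 7-hydroxycoumarin indicator added for another 10 min at RT. Final MIF 100 nM, indicator 50 nM, DMSO 2.5%. Fluorescence read at Ex/Em 355/455 nm. EC50 for fluorescence recovery from nonlinear fit, converted to Kd with a displacement equation using indicator KS. Three independent experiments.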

[7] = target: T1, Macrophage migration inhibitory factor; test: Binding affinity to C-terminal His-tagged recombinant human MIF expressed in Escherichia coli BL21 (DE3) at 200 nM by fluorescence assay
Procedure, shortened: (§2)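 Equal volumes of fluorophore (diluted from 10 mM DMSO stock to 200 nM in PBS pH 7.4) and MIF dilution series (16–8000 nM) mixed, 10 min at room temperature; fluorescence read at Ex/Em 340/460 nm or 355/455 nm; KS from hyperbolic fit of specific binding curve; n = 3.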

[8] = target: T2, Macrophage migration inhibitory factor (Homo sapiens); test: Binding affinity to C-terminal His-tagged recombinant human MIF expressed in Escherichia coli BL21 (DE3) assessed as fluorescence quenching at 50 nM by fluorescence assay; procedure, shortened: as §2
[9] = Half life of compound in pH 7.4 PBS buffer at 100 nM; format: physicochemical; conditions: pH 7.4, 0.1 µM
Procedure, shortened: (§3)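 Fluorescence lifetime of 100 nM fluorophore in 1 mL PBS pH 7.4, measured alone or with 500 nM MIF.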

[10] = target: T2, Macrophage migration inhibitory factor (Homo sapiens); test: (§4) Binding affinity to C-terminal His-tagged recombinant human MIF expressed in Escherichia coli BL21 (DE3) assessed as inhibition of MIF interaction with MBP-fused human CD74 preincubated for 10 mins with CD74 followed by MIF addition and measured after 30 mins by ELISA; conditions: time 40.0 min
Procedure, shortened: (§5)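 MIF (250 nM, 100 μL) coated overnight at 4 °C, blocked 1 h with 2% BSA; inhibitor (1–100 μM) premixed 10 min with 500 nM MBP–sCD74, added 30 min at room temperature; bound sCD74 detected with rabbit anti-CD74 then HRP anti-rabbit, 30 min each; DMSO = 100%, no sCD74 = 0%; mean ± SD, n = 3.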

[11] = target: T1, Macrophage migration inhibitory factor; test: as §4; procedure, shortened: as §5
[12] = target: T2, Macrophage migration inhibitory factor (Homo sapiens); test: Binding affinity to C-terminal His-tagged recombinant human MIF expressed in Escherichia coli BL21 (DE3) assessed as fluorescence quenching at 50 nM in presence of CuSO4 by fluorescence assay
Procedure, shortened: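 Indicator displacement setup (100 nM MIF, 50 nM fluorophore, PBS pH 7.4) run with Cu2+ ions up to 200 μM; fluorescence read at Ex/Em 355/455 nm.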

[13] = Half life of compound in pH 7.4 PBS buffer at 100 nM in presence of MIF; format: physicochemical; conditions: pH 7.4, 0.1 µM; procedure, shortened: as §3
[14] = target: T2, Macrophage migration inhibitory factor (Homo sapiens); test: Inhibition of MIF (unknown origin) cultured in human A549 cells assessed as reduction in MIF-induced ERk phosphorylation at 10 uM preincubated with MIF for 10 mins followed by cell addition and measured after 10 mins by Western blot analysis; format: cell-based; conditions: time 20.0 min
Procedure, shortened: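 A549 (2 × 10^5/well) cultured overnight; 150 ng/mL endotoxin-free MIF preincubated 10 min with compound, then applied to cells 10 min at 37 °C (0.2% DMSO); lysates (30 μg protein) blotted; pERK/GAPDH ratio; four independent experiments.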

A549 [15] = test: Inhibition of colony formation in human A549 cells at 2.5 to 10 uM incubated for 10 days by crystal violet staining based assay; format: functional, cell-based; conditions: dose microM 2.5-10, time 10.0 day; procedure, shortened: as §1
[16] = target: T2, Macrophage migration inhibitory factor (Homo sapiens); test: Competitive inhibition of C-terminal His-tagged recombinant human MIF expressed in Escherichia coli BL21 (DE3) up to 50 nM using varying levels of 4-HPP as substrate preincubated for 10 mins followed by substrate addition by Lineweaver-burk plot analysis; conditions: dose nM <=50, time 10.0 min
[17] = Solubility of compound in pH 7.4 phosphate buffer; format: physicochemical
Procedure, shortened: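 Solubility measured in PBS pH 7.4.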

A549 [18] = test: Toxicity in human A549 cells assessed as reduction in cell viability up to 20 uM measured after 24 hrs by MTS assay; format: cell-based; conditions: a549, 24 h
Procedure, shortened: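 A549 cells treated 24 h; viability read by MTS assay.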

Albumin = Albumin (Bos taurus, UniProt P02769); test: Binding affinity to bovine serum albumin assessed as fluorescence quenching at 50 nM by fluorescence assay; format: ADME; conditions: cattle, isolated protein, 0.05 µM
Procedure, shortened: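 Control for non-specific quenching: 50 nM fluorophore titrated with BSA (up to 800 nM) in PBS pH 7.4, fluorescence intensity compared against MIF titration.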

[19] = target: T2, Macrophage migration inhibitory factor (Homo sapiens); test: Binding affinity to C-terminal His-tagged recombinant human MIF expressed in Escherichia coli BL21 (DE3) at 100 nM in presence of 3-(3,4-Dimethoxyphenyl)-7-hydroxy-3,4-dihydro-2Hbenzo[e][1,3]oxazin-2-one by fluorescence assay
[20] = target: T2, Macrophage migration inhibitory factor (Homo sapiens); test: Binding affinity to C-terminal His-tagged recombinant human MIF expressed in Escherichia coli BL21 (DE3) assessed as fluorescence quenching at 200 nM by fluorescence assay; procedure, shortened: as §2
[21] = Absorption property of the compound in pH 7.4 PBS buffer assessed as maximum absorption wavelength at 100 uM by UV-vis spectra analysis; format: physicochemical; conditions: pH 7.4, 100 µM
Procedure, shortened: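 UV absorption spectra recorded at 100 μM compound in PBS pH 7.4 containing 5% (v/v) DMSO on a plate reader; wavelength of maximum absorbance taken.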

[22] = Emission property of the compound in pH 7.4 PBS buffer assessed as maximum emission wavelength at 200 nm by fluorescence spectra analysis; conditions: pH 7.4, 200 nM

SMILES: O=C(NCc1ccccc1)c1cc2ccc(O)cc2oc1=O
inhibition [2]: 12%

SMILES: Oc1ccc(-n2cc(-c3ccccn3)nn2)cc1
Kd [3]: 4000 nM

SMILES: O=C(NCc1cn(-c2ccc(O)c(F)c2)nn1)c1cc2ccccc2[nH]1
Kd [3]: 4400 nM

SMILES: COC(=O)CC1CC(c2ccc(O)cc2)=NO1 (stereo not given)
inhibition [4]: inactive | inhibition (A549 [5]): Active

SMILES: COc1ccc(N2Cc3ccc(O)cc3OC2=O)cc1OC
Kd [3]: 110 nM | inhibition [4]: inactive | Ki [1]: 100 nM | Kd [6]: 156 nM

SMILES: CCOC(=O)c1cc2ccc(O)cc2oc1=O
IC50 [1]: 18600 nM | Ki [1]: 12400 nM

SMILES: O=C(O)c1ccc(-c2ccc(-c3cc4ccc(O)cc4oc3=O)cc2)cc1
Kd [7]: 16 nM | Ks [8]: 16 nM | t1/2 [9]: 4.2 nanoseconds | inhibition [10]: Dose-dependent effect | IC50 [11]: 36000 nM | Activity [12]: Active | t1/2 [13]: 4 nanoseconds | inhibition [14]: Active | inhibition (A549 [15]): Active | inhibition [16]: Active | solubility ([17]; buffer): 18.8 µg/mL (≈ 52.5 µM) | Activity (A549 [18]): Non-Toxic | Activity (Albumin): Not Active

SMILES: Oc1ccc(-n2cc(-c3cc4ccccc4cn3)nn2)cc1
Kd [3]: 470 nM | Ki [1]: 440 nM | solubility ([17]; phosphate buffer): 2.2 µg/mL (≈ 7.63 µM)

SMILES: O=C(Nc1ccccc1)c1cc2ccc(O)cc2oc1=O
inhibition [2]: 11%

SMILES: O=C(NCc1cn(-c2ccc(O)c(F)c2)nn1)c1cc2cc(Cl)ccc2[nH]1
Kd [3]: 1400 nM | solubility ([17]; phosphate buffer): 10.8 µg/mL (≈ 28 µM)

SMILES: COc1ccc(C(=O)N/N=C/c2ccc(O)c(F)c2)cc1
Kd [3]: 5600 nM | Ki [1]: 8000 nM

Further lines, results first:

IC50 [1]: 2540 nM | Ki [1]: 1690 nM
SMILES: O=c1oc2cc(O)ccc2cc1-c1ccc(F)cc1

IC50 [1]: 470 nM | Ki [1]: 310 nM
SMILES: O=c1oc2cc(O)ccc2cc1-c1ccc(Br)cc1

IC50 [1]: 2190 nM | Ki [1]: 1460 nM
SMILES: O=c1oc2cc(O)ccc2cc1-c1ccc2ccccc2c1

IC50 [1]: 1930 nM | Ki [1]: 1290 nM
SMILES: O=c1oc2cc(O)ccc2cc1-c1cccc(Cl)c1

IC50 [1]: 920 nM | Ki [1]: 610 nM
SMILES: O=c1oc2cc(O)ccc2cc1-c1ccc(Cl)cc1

IC50 [1]: 720 nM | Ki [1]: 480 nM
SMILES: O=c1oc2cc(O)ccc2cc1-c1ccc(I)cc1

IC50 [1]: 1850 nM | Ki [1]: 1230 nM
SMILES: COc1cccc(-c2cc3ccc(O)cc3oc2=O)c1

IC50 [1]: 1760 nM | Ki [1]: 1170 nM
SMILES: O=c1oc2cc(O)ccc2cc1-c1ccccc1

IC50 [1]: 19100 nM | Ki [1]: 12700 nM
SMILES: O=c1oc2cc(O)ccc2cc1-c1ccccc1Cl

Activity [19]: inactive | IC50 [1]: 560 nM | Kd [6]: 390 nM | Activity [20]: Active | Activity [21]: 340 nm | Activity [22]: 460 nm
SMILES: COc1ccc(-c2cc3ccc(O)cc3oc2=O)cc1

IC50 [1]: 690 nM | Ki [1]: 460 nM
SMILES: Cc1ccc(-c2cc3ccc(O)cc3oc2=O)cc1

IC50 [1]: 2780 nM | Ki [1]: 1850 nM
SMILES: COc1ccccc1-c1cc2ccc(O)cc2oc1=O
